Test results reported in ChEMBL document CHEMBL4725434, “Discovery of Selective, Covalent FGFR4 Inhibitors with Antitumor Activity in Models of Hepatocellular Carcinoma” (ACS Med Chem Lett, 2020).
The source made the active and inactive calls. The calls are words filed in the database; no cut-off is given here.

Tests used:
[1] = Oral bioavailability in cynomolgus monkey at 10 mg/kg; assay type: ADME, organism-based, Macaca fascicularis; conditions: in vivo
[2] = Half life in rat at 10 mg/kg, po; assay type: ADME, organism-based; conditions: in vivo
[3] = Oral bioavailability in mouse at 10 mg/kg; assay type: ADME, organism-based; conditions: in vivo
[4] = Half life in mouse at 3 mg/kg, iv; assay type: ADME, organism-based; conditions: in vivo
Huh-7 [5] = assay: Antitumor activity against human Huh7 cells xenografted in po dosed SCID mouse sorafenib-resistance established model assessed as tumor regression at 30 mg/kg, po bid for 11 days relative to untreated control; conditions: time 11.0 day
FGFR4 (Homo sapiens) = assay: In vivo receptor occupancy at FGFR4 in human Huh7 cells xenografted SCID mouse orthotopic model at 100 mg/kg, po qd after 10 hrs relative to control
[6] = Clearance in mouse at 3 mg/kg, iv; assay type: ADME, organism-based; conditions: in vivo
[7] = Volume of distribution at steady state in cynomolgus monkey at 3 mg/kg, iv; assay type: ADME, organism-based, Macaca fascicularis; conditions: in vivo, read-out: Vdss
[8] = Half life in cynomolgus monkey at 3 mg/kg, iv; assay type: ADME, organism-based, Macaca fascicularis; conditions: in vivo
[9] = Half life in cynomolgus monkey at 10 mg/kg, po; assay type: ADME, organism-based, Macaca fascicularis; conditions: in vivo
[10] = Volume of distribution at steady state in mouse at 3 mg/kg, iv; assay type: ADME, organism-based; conditions: in vivo, read-out: Vdss
[11] = AUC in cynomolgus monkey at 10 mg/kg, po; assay type: ADME, organism-based, Macaca fascicularis; parameters: dose 10 mg/kg; conditions: in vivo
[12] = AUC in rat at 10 mg/kg, po; assay type: ADME, organism-based; parameters: dose 10 mg/kg; conditions: in vivo
[13] = Half life in rat at 3 mg/kg, iv; assay type: ADME, organism-based; conditions: in vivo
[14] = Clearance in rat at 3 mg/kg, iv; assay type: ADME, organism-based; conditions: in vivo
Huh-7 [15] = assay: Antitumor activity against human Huh7 cells xenografted in po dosed SCID mouse sorafenib-resistance established model assessed as tumor regression at 100 mg/kg, po bid for 11 days relative to untreated control; conditions: time 11.0 day
[16] = Cmax in rat at 10 mg/kg, po; assay type: ADME, organism-based; parameters: route oral, dose 10 mg/kg; conditions: in vivo
Hep 3B2 = assay: Antitumor activity against human Hep3B cells xenografted in SCID mouse orthotopic model assessed as inhibition of tumor regression at 100 mg/kg, po bid measured after 28 days relative to control; conditions: time 28.0 day
[17] = AUC in rat at 3 mg/kg, iv; assay type: ADME, organism-based; parameters: dose 3 mg/kg; conditions: in vivo
Huh-7 [18] = assay: Antitumor activity against human Huh7 cells xenografted in po dosed SCID mouse sorafenib-resistance established model assessed as tumor regression measured after 11 days relative to untreated control; assay type: functional, organism-based; conditions: time 11.0 day
How it was run: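 Huh7 tumors grown subcutaneously in SCID mice were made sorafenib-resistant by oral sorafenib at 100 mg/kg daily for […]. Oral dosing was then given at 10, 30 or 100 mg/kg BID for 11 days. Sorafenib 100 mg/kg once daily was the comparator arm. Read-out was tumor growth as %ΔT/ΔC.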

[19] = AUC in mouse at 3 mg/kg, iv; assay type: ADME, organism-based; parameters: dose 3 mg/kg; conditions: in vivo
[20] = Volume of distribution at steady state in rat 3 mg/kg, iv; assay type: ADME, organism-based; conditions: in vivo, read-out: Vdss
[21] = AUC in cynomolgus monkey at 3 mg/kg, iv; assay type: ADME, organism-based, Macaca fascicularis; parameters: dose 3 mg/kg; conditions: in vivo
[22] = Clearance in cynomolgus monkey at 3 mg/kg, iv; assay type: ADME, organism-based, Macaca fascicularis; conditions: in vivo
[23] = AUC in mouse at 10 mg/kg, po; assay type: ADME, organism-based; parameters: dose 10 mg/kg; conditions: in vivo
[24] = Oral bioavailability in rat 10 mg/kg; assay type: ADME, organism-based; conditions: in vivo
[25] = Half life in mouse at 10 mg/kg, po; assay type: ADME, organism-based; conditions: in vivo
[26] = Cmax in mouse at 10 mg/kg, po; assay type: ADME, organism-based; parameters: route oral, dose 10 mg/kg; conditions: in vivo

## C=CC(=O)N[C@H]1COC[C@H]1Nc1ncc2cc(-c3c(Cl)c(OC)cc(OC)c3Cl)c(=O)n(C)c2n1
[1]
  bioavailability: 27%
[2]
  half-life: 3.2 h
[3]
  bioavailability: 20%
[4]
  t1/2: 2.1 h
Huh-7 [5]
  Activity: Active
FGFR4 (Homo sapiens)
  Activity: >80%
[6]
  clearance: 17.2 mL/min/kg
[7]
  Vd: 1.1 L/kg
[8]
  t1/2: 4.8 h
[9]
  half-life: 2 h
[10]
  Vd: 0.63 L/kg
[11]
  AUC: 5660 ng·h/mL
[12]
  AUC: 2230 ng·h/mL
[13]
  t1/2: 2.1 h
[14]
  clearance: 9 mL/min/kg
Huh-7 [15]
  Activity: Active
[16]
  Cmax: 588 ng/mL
Hep 3B2
  Activity: Active
[17]
  AUC: 5610 ng·h/mL
Huh-7 [18]
  Activity: inactive
[19]
  AUC: 2910 ng·h/mL
[20]
  Vd: 0.3 L/kg
[21]
  AUC: 6420 ng·h/mL
[22]
  clearance: 8.4 mL/min/kg
[23]
  AUC: 2960 ng·h/mL
[24]
  bioavailability: 12%
[25]
  half-life: 1.8 h
[26]
  Cmax: 423 ng/mL
